In ChEMBL document CHEMBL3399971:

Assays:
[1] = Cytotoxicity against mouse BV2 cells by CytoTox96 non-radioactive cytotoxicity assay; assay type: cell-based, BV-2; conditions: for MNTC: BV2 cells, read-out: MNCC
Summary of the method: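 BV2 murine microglia in DMEM with 10% FBS, 37°C, 5% CO2. Compounds in 0.02% DMSO (final) added 1 h before LPS (50 ng/ml), 24 h co-incubation. Viability by CytoTox96 non-radioactive kit. Value is the highest concentration without obvious cytotoxicity.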

[2] = target: Metabotropic glutamate receptor 5 (Mus musculus, UniProt Q3UVX5); experiment: Positive allosteric modulator activity at mGluR5 in mouse BV2 cells assessed as inhibition of nitric oxide production pre-treated 1 hr before lipopolysaccharide stimulation and measured 24 hrs post lipopolysaccharide stimulation by Griess reagent assay; assay type: cell-based, BV-2
Summary of the method: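 BV2 microglia grown in DMEM plus 10% FBS at 37°C, 5% CO2. Pretreated 1 h with compound in 0.02% DMSO (final), then stimulated with LPS 50 ng/ml for 24 h. Read-out is supernatant nitrite by Griess reagent as a proxy for NO. IC50 is the mean of three independent experiments.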

[3] = Selectivity index, ratio of MNCC against mouse BV2 cells to IC50 for mGluR5 in mouse BV2 cells; assay type: functional, BV-2

Chain of Metabotropic glutamate receptor 5 (Q3UVX5 whole entry): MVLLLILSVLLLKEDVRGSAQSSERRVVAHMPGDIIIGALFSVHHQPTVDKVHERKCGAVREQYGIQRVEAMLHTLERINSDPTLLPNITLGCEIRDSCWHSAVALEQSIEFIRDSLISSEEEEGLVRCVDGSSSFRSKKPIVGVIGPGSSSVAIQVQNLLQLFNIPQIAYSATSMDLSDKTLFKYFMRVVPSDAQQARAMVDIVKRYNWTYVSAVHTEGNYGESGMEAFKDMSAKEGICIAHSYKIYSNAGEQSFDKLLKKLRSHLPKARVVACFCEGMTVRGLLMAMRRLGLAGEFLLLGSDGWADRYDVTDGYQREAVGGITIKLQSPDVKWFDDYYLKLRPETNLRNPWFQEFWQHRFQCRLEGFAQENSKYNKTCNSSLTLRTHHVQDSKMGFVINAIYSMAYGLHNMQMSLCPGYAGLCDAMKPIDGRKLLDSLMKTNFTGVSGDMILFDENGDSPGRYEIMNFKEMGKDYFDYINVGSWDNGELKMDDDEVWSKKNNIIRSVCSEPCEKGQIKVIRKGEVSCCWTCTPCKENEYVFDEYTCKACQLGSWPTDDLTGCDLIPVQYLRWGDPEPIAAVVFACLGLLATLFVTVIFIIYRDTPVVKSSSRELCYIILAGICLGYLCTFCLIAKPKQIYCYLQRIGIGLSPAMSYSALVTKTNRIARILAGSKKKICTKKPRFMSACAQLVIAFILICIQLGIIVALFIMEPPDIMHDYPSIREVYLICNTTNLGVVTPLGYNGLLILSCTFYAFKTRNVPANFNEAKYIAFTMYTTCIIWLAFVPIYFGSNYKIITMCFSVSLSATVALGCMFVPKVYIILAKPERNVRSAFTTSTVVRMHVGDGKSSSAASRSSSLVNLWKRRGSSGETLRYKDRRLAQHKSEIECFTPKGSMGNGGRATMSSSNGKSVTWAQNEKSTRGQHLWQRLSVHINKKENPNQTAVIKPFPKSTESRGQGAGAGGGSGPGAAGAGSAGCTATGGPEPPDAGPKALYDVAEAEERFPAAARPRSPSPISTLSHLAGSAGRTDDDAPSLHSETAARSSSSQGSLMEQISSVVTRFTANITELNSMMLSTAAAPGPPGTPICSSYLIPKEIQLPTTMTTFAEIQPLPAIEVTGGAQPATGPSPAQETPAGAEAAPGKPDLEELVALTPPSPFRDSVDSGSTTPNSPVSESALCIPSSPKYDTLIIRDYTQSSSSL

| SMILES | MNTC [1] | IC50 ([2]; read-out: IC50) | Selectivity Index [3] | MNCC ([1]; bv-2) | IC50 ([2]; bv-2) |
| --- | --- | --- | --- | --- | --- |
| O=C(Nc1nc2ccccc2[nH]1)c1cc(C(F)(F)F)ccc1C(F)(F)F | 0.06 mM | 34 µM | 1.74 | – | – |
| O=C(Nc1nc2ccccc2[nH]1)c1ccncc1 | 1 mM | – | – | – | – |
| O=C(Nc1nc2ccccc2[nH]1)c1ccccc1Cl | 0.3 mM | 110 µM | 2.67 | – | – |
| O=C(Nc1nc2ccccc2[nH]1)c1cccc(Cl)c1 | 1 mM | 29 µM | 34.6 | – | – |
| O=C(Nc1nc2ccccc2[nH]1)c1ccccc1F | 1 mM | 36 µM | 28 | – | – |
| O=C(Nc1nc2ccccc2[nH]1)c1ccc(F)cc1 | 1 mM | 15 µM | 67.1 | – | – |
| O=C(/C=C/c1ccncc1)Nc1nc2ccccc2[nH]1 | 1 mM | 22 µM | 44.8 | – | – |
| CN(C)c1cccc(C(=O)Nc2nc3ccccc3[nH]2)c1 | 0.3 mM | 20 µM | 14.7 | – | – |
| O=C(Nc1nc2ccccc2[nH]1)c1ccc(C(F)(F)F)cc1 | 1 mM | 59 µM | 16.9 | – | – |
| Fc1cccc(/C=N/N=C/c2cccc(F)c2)c1 | 0.5 mM | – | – | – | – |
| O=C(Nc1nc2ccccc2[nH]1)c1ccc(Cl)c(Cl)c1 | 0.1 mM | 9.8 µM | 10.2 | – | – |
| O=C(Nc1nc2ccccc2[nH]1)c1cc(Cl)cc(Cl)c1 | 0.8 mM | 6.4 µM | 125 | – | – |
| O=C(Nc1nc2ccccc2[nH]1)c1ccccn1 | – | – | – | ND(Insoluble) | ND(Insoluble) |
| O=C(Nc1nc2ccccc2[nH]1)c1ccc([N+](=O)[O-])cc1 | 0.3 mM | 33 µM | 9.2 | – | – |
| O=C(Nc1nc2ccccc2[nH]1)c1ccccc1 | 1 mM | 160 µM | 6.17 | – | – |
| O=C(Nc1nc2ccccc2[nH]1)c1ccc(Cl)cc1 | 1 mM | 25 µM | 40.4 | – | – |
| O=C(Nc1nc2ccccc2[nH]1)c1cccc([N+](=O)[O-])c1 | 1 mM | 29 µM | – | – | – |
| O=C(Nc1nc2ccccc2[nH]1)c1cc(Cl)ccc1Cl | 0.1 mM | 12 µM | 8.33 | – | – |
| CN(C(=O)c1cccc(Cl)c1)c1nc2ccccc2[nH]1 | 1 mM | 210 µM | 4.85 | – | – |
| O=C(Sc1nc2ccccc2[nH]1)c1cccc(Cl)c1 | 1 mM | 160 µM | 6.36 | – | – |
| O=C(Nc1nc2ccccc2[nH]1)C1CCCCC1 | 1 mM | 42 µM | 24.1 | – | – |
| COc1ccc(C(=O)Nc2nc3ccccc3[nH]2)cc1 | 1 mM | 100 µM | 10.1 | – | – |
| O=C(Nc1nc2ccccc2[nH]1)c1ccccc1C(F)(F)F | 1 mM | 88 µM | 11.3 | – | – |
| O=C(Nc1nc2ccccc2[nH]1)c1cccc(C(F)(F)F)c1 | 0.2 mM | 12 µM | 17.2 | – | – |
| O=C(Nc1nc2ccccc2[nH]1)C1CCC1 | 0.06 mM | 15 µM | 3.97 | – | – |
| COc1cc(C(=O)Nc2nc3ccccc3[nH]2)ccc1S(N)(=O)=O | 1 mM | 150 µM | 6.59 | – | – |
| COc1cccc(C(=O)Nc2nc3ccccc3[nH]2)c1 | 1 mM | 120 µM | 8.06 | – | – |
